Screening results: PubChem, several laboratories
An excerpt weighted towards active compounds, which were near 4.3% of everything screened.
STAT1 activator: activators of IFN-gamma induced STAT1 signaling. NIH 3T3 STAT1-luciferase reporter, luminescence; 100% = IFN-gamma alone, no compound. 200,000 compounds, 2.6% hits. AID 932. activation (% of control), % at 5.5 µM;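 active = activation above the screen-wide mean activation plus 3 SD, cut at about 130% in these data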;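 also: raw ratio to IFN-gamma control signal so 100% means no change and 0% no light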
NF-kB expr up: compounds increasing NF-kB expression in human neuronal cells | 190,000 compounds, 1.6% hits | fold change at 12.5 µM | NF-kB reporter expression; active compounds read high | AID 1239; in the data active = fold change above about 3.3
FLuc inhib CS: counter-screen for luciferase assay inhibitors: firefly luciferase inhibition | P08659 | ATPLite firefly luciferase biochemical luminescence, 10 min | 200,000 compounds, 1.5% hits | inhibition, % at 10 µM;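 active = inhibition above about 50% when tested at 10 µM, limit read from the data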
Target sequence (P08659 whole entry, looked up): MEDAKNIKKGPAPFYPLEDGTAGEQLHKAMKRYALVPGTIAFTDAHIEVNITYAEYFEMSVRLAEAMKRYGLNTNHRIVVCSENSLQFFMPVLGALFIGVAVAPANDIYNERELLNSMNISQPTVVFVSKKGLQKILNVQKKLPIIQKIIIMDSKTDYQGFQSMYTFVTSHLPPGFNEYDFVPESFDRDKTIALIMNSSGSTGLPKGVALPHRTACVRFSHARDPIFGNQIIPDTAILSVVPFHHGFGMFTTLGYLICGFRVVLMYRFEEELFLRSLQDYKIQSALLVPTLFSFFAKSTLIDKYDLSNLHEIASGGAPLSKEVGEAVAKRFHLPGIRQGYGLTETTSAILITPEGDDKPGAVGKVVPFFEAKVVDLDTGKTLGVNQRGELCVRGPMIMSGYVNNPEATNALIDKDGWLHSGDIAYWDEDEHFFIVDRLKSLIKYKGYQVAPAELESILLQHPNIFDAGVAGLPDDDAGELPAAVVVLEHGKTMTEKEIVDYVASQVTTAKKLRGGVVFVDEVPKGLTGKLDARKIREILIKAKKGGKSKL
APP 5'UTR act: APP 5'UTR luciferase reporter activation | SH-SY5Y APP 5'UTR luciferase reporter, luminescence; zero percent = DMSO vehicle wells | activation, % at 2 µM | 190,000 compounds, 1% hits;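 active = activation above a set limit, based on mean plus 3 SD of controls, cut at about 140% in these data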
FLuc act counter: affects firefly luciferase, flagging false hits in luciferase stimulation screens; P08659; ATPlite luciferase biochemical, luminescence, 10 min; 0 = ATP-free wells, 1 = DMSO control; activation factor at 10 µM; 200,000 tested, under 10 active;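 active = luciferase activation factor, scaled between plate controls, of at least 2 with compound at 10 µM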
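System: luciferase plus luciferin reagent, cell-free; medium: PBS as buffer for the ATP substrate; dosing: test compounds dosed from 2 mM stocks in 100% DMSO; timing: 10 min post-reagent at room temperature; measured by: luminescence measurement of luciferase light output; evaluation: luciferase activation, seen as luminescence increase over controls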
STAT1 activ conf: confirmation of STAT1 signaling activators. shares compounds with STAT1 activator. NIH 3T3 STAT1-luciferase reporter, IFN-gamma potentiation, luminescence; 100% = IFN-gamma EC80 alone, no compound. activation (% of control), % at 5.7 µM. 1,200 compounds, 97% hits;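 active = activation above a set limit carried over from the earlier primary STAT1 screen, cut at about 140% in these data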;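 also: simple ratio to median IFN-gamma plus DMSO wells so 0% means no light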
NFkB act STAT1ct: activates NF-kappaB, counter-screen to STAT1 activators; shares compounds with STAT1 activator; HEK293T NF-kB luciferase reporter, TNF-alpha stimulated, luminescence; 100% = TNF-alpha with vehicle only; activation (% of control), % at 5.7 µM; 1,200 compounds, 43% hits;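 active = activation above the mean of solvent-only control wells plus 3 SD, set per campaign, cut at about 130% in these data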;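 also: TNF-alpha given at a submaximal dose yielding about 80% of full reporter signal; values are well signal over median control so 100% means no change and 0% no light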
STAT3 act STAT1c: human STAT3 activation in STAT1 activator counter-screen; 1,200 compounds, 46% hits; U3A cells STAT3-luciferase reporter, IL-6, luminescence; cells lack STAT1; 100 = IL-6 alone, no compound effect; shares compounds with STAT1 activator; activation (% of control), % at 5.7 µM; AID 1316;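 active = activation above the solvent-only control well mean plus 3 SD, set per plate batch, cut at about 110% in these data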;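 also: 0% = no luminescence and 100% = median IL-6 plus DMSO wells; higher means more STAT3 reporter activation so hits are non-selective activators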
* hit, by the source's call; · = not tested or not shown.

SMILES	STAT1 activator	NF-kB expr up	FLuc inhib CS	APP 5'UTR act	FLuc act counter	STAT1 activ conf	NFkB act STAT1ct	STAT3 act STAT1c
NS(=O)(=O)c1ccc(NCC2COc3ccccc3O2)c([N+](=O)[O-])c1 (stereo unspecified)	102	0.99	-8	15	1.1	·	·	·
N#Cc1c(N2C(=O)Nc3ccccc3N2O)sc2c1CCCC2	99	1.6	50	-3	0.5	·	·	·
COc1ccccc1OCCNC(=O)c1cc(F)c(F)cc1Cl	105	1.6	1	25	1	·	·	·
O=C(NNc1c2ccccc2nc2ccccc12)c1cccc(O)c1	97	0.3	6	2	0.9	·	·	·
Cc1cc(C)n(-c2ccc(C(=O)Nc3sccc3C(N)=O)cc2)n1	163*	2.4	33	171*	0.7	211*	124	104
CC(/C=N/NC(=O)c1sc(N)nc1C)=C\c1ccccc1	153*	1.2	30	75	0.7	146*	113	101
CC(C)Oc1ccc(Br)cc1/C=N\NC(N)=S	116	0.84	-1	-9	1	·	·	·
CCC(C)(C)NC(=O)C(c1ccc(F)cc1)N(Cc1ccccc1)C(=O)c1cnccn1 (stereo unspecified)	97	0.87	-4	18	1	·	·	·
N#Cc1ccccc1NC(=O)c1ccc(-c2ccccc2Cl)o1	138*	2.1	9	45	0.9	·	·	·
O=C(Nc1nccs1)c1ccc(-c2ccccc2Cl)o1	152*	2.7	46	156*	0.5	178*	136*	107
COc1cc(C)ccc1OCCOc1ccccc1Cl	128	2	2	17	1	·	·	·
O=C(CCS(=O)(=O)c1ccccc1)Nc1ccccc1F	105	1.3	0	4	1	·	·	·
O=C(NCc1ccccc1)c1cccc(COc2ccc(Cl)cc2)c1	124	2	1	77	1	·	·	·
O=C(O)c1ccccc1C(=O)Nc1ccc(-c2csc(-c3ccccc3)n2)cc1	157*	1.7	5	60	1	141*	123	100
CC1CCCC(N2C(=O)NC(NC(=O)c3ccco3)(C(F)(F)F)C2=O)C1C (stereo unspecified)	102	1	-8	7	1.1	·	·	·
OC(CNCc1ccccc1Cl)C(F)(F)F (stereo unspecified)	99	1.1	-9	32	1.1	·	·	·
CNC(=O)c1c(Br)cnn1-c1ccc(C)cc1	152*	2.9	18	130	0.8	180*	131	116*
Clc1cccc(/C=N/Nc2ncnc3ccccc23)c1	162*	4.4*	34	·	0.7	227*	143*	134*
C=CCNC(=S)N1CCN(Cc2ccccc2)CC1	105	1.1	-5	-28	1.1	·	·	·
O=C(NNC(=O)C1CCCN(S(=O)(=O)c2ccc3ccccc3c2)C1)C1CC1 (stereo unspecified)	89	1.1	-6	-13	1.1	·	·	·
c1ccc(-c2cc(N3CCCCC3)ncn2)cc1	117	1.7	13	45	0.9	·	·	·
CCOCC(=O)Nc1nc2ccc(OCC)cc2s1	152*	2.8	24	84	0.8	167*	125	101
Cc1ccc(NC(=O)CN(C)C(=O)c2cc3ccccc3o2)cc1	101	1.1	-5	6	1.1	·	·	·
CCn1nnnc1SCC(=O)c1ccc2c(c1)OCCO2	117	1.8	13	33	0.9	·	·	·
CCOC(=O)c1sc(NC(=O)c2sccc2C)cc1C	152*	12*	46	154*	0.5	252*	129	101
Cc1ccc(/C=C(\C#N)C(=O)Nc2ccccn2)o1	187*	4.3*	68*	100	0.3	205*	138*	111*
